Compound activity (PubChem BioAssay)
RGS4 inh: human RGS4 inhibition | P49798 | HEK293 M3R/RGS4 inducible, Fluo-4 calcium flux; hits give high values; triggered by carbachol at its EC20 | B-score at 10 µM | 310,000 tested, 0.45% active;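 active means B-score, a plate-corrected calcium signal, over three deviations above library mean, with baseline fluorescence within five deviations of library mean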;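 further: RGS4 expression induced by doxycycline in cells with stable M3 receptor; B-score is computed from the integrated fluorescence ratio over baseline after carbachol; higher B-score means a larger calcium signal and so more RGS4 inhibition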
Target sequence (P49798 whole entry, looked up): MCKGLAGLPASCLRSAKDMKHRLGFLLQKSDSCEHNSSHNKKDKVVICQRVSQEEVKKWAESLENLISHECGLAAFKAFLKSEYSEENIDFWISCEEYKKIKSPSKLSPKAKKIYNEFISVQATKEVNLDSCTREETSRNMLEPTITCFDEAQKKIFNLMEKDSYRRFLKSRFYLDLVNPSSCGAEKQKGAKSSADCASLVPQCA
MrgX1 ag: agonists of human MrgX1 receptor; Q96LB2; MrgX1-HEK293 cells, Fluo-4 calcium fluorescence, agonist mode; hits give high values; B-score at 10 µM; 310,000 tested, 0.44% active; AID 588627;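 active means calcium response B-score plate-corrected fluorescence ratio at least 3 library SD, with starting fluorescence B-score inside 5 SD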
Target sequence (Q96LB2 whole entry, looked up): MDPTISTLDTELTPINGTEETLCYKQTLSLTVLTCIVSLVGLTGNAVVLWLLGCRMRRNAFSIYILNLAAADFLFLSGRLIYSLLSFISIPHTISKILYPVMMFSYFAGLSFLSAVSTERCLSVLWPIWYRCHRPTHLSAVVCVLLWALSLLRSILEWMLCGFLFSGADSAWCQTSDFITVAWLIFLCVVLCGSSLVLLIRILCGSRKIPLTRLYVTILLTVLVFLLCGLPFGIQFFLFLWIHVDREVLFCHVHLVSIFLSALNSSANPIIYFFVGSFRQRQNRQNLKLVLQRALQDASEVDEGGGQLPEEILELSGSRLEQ
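Test system: HEK293 cells stably expressing human MrgX1 receptor; Input: fifteen thousand cells per well; Dosing: compound delivered in addition one of three; Schedule: overnight seeding, then 1 h dark dye loading; Technique: Fluo-4 NW calcium fluorescence; Measure: B-scored fluorescence response ratio; Controls: positive and negative controls per plate.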
MrgX1 antagonist: human MrgX1 receptor antagonism, primary screen. MRGX1-HEK293 calcium flux, Fluo-4, BAM8-22 antagonism; hits give low values. B-score at 10 µM. 310,000 tested, 1.3% active;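 active means calcium-response B-score plate-corrected more than 3 library SD below zero, starting fluorescence within 5 deviations, no agonist response on first addition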;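 further: peak minus trough fluorescence over baseline after final BAM8-22 challenge near maximal dose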
RGS4 act: potentiators or activators of RGS4. HEK293 M3R/inducible RGS4, carbachol calcium flux Fluo4; hits give low values. B-score at 10 µM. 310,000 tested, 0.92% active. AID 463111;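 active means B-score of the integrated calcium signal more than 4 SD below the library mean, with starting fluorescence not abnormally high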;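 further: negative B-score means reduced calcium response which marks RGS4 activation or potentiation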
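Material: Inducible-RGS4 HEK293 cells carrying M3 receptor; also added: carbachol at ECmax as muscarinic agonist stimulus; incubation: compound preincubation 20 min at room temperature before agonist; signal: Fluo4-AM (2 µM) calcium-flux fluorescence, kinetic read; measure: integrated calcium ratio converted to B score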
MrgX1 PAM: human MrgX1 positive allosteric modulation, primary screen; MrgX1-HEK293, Fluo-4 calcium flux, FDSS; hits give high values; B-score at 10 µM; 310,000 tested, 0.63% active; Q96LB2;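 active means plate-corrected calcium response at least 3 library SD above typical, normal starting fluorescence, not activating the receptor alone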;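 further: compound read alongside a low EC10 to EC30 dose of BAM8-22 agonist; peak minus trough fluorescence over baseline measured at the second addition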
RGS4 block valid: RGS4 inhibitor validation; shares compounds with RGS4 inh; HEK293 M3R/RGS4, carbachol calcium Fluo-4 fluorescence; carbachol added at its EC20; 0 = buffer wells, 100 = carbachol control; calcium response, % at 10 µM; 1,700 tested, 65% active;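 active means duplicate-averaged calcium response above the buffer-only control mean plus 5 SD of those controls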;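 further: integrated fluorescence ratio F max minus min over baseline F0; higher response in RGS4-induced cells means RGS4 inhibition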
M3R Ca ctr: non-induced cell nonspecific activity of RGS4 inhibitors. activity (percent), % at 10 µM. HEK293 M3R non-induced, carbachol calcium Fluo-4; submaximal (EC20) carbachol stimulus; buffer wells 0%, carbachol control wells 100%. shares compounds with RGS4 inh. 1,900 tested, 20% active; call rule not given here;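 further: RGS4 induction absent so cells express M3R without RGS4; higher means more calcium signal and flags a non-specific hit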
M3R basal Ca ctr: signal in non-induced cells without carbachol, RGS4 inhibitor counter-screen | shares compounds with RGS4 inh | calcium response (agonist-mode artifact), % at 10 µM | HEK293 M3R/RGS4 non-induced, Fluo-4 calcium, no carbachol; normalised: buffer wells 0%, carbachol wells 100% | AID 493001 | 1,900 tested, 22% active;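 active means duplicate-averaged calcium rise in uninduced cells above buffer wells' mean plus 5 SD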
* = called active by the depositor; i = inactive; / = no result shown. Only some compounds are listed: those with a hit (about 3.5% of all), similar ones and a draw of the others.

SMILES | RGS4 inh | MrgX1 ag | MrgX1 antagonist | RGS4 act | MrgX1 PAM | RGS4 block valid | M3R Ca ctr | M3R basal Ca ctr
O=C(O)/C(=C\c1ccc(Cl)cc1)c1ccc(F)cc1 | i | i | i | i | i | / | / | /
Cc1cc(Cl)ccc1Nc1ncccc1C(N)=O | 5.3* | i | i | i | i | 12%* | i | i
O=C(NCc1ccc(F)cc1)c1ccc(S(=O)(=O)Nc2cccc(C(F)(F)F)c2)cc1 | 5.2* | i | i | i | i | 16%* | i | 18%*
Cc1cccc(NC(=O)CC2C(=O)NCCN2C(=O)Nc2ccc(Cl)cc2)c1 (stereo not drawn) | 9.1* | i | i | i | i | 26%* | 46%* | i
CCOc1cc(/C=C\[N+](=O)[O-])ccc1OCC(=O)N1CCOCC1 | 28* | i | i | i | i | 43%* | 32%* | 12%*
N/C(=N\OC(=O)C1CCCCC1)c1ccc(Br)cc1 | i | i | i | i | i | / | / | /
O=C(c1ccc2nc(Cc3cccc(Cl)c3)oc2c1)N1CCC[C@H]1CO | i | i | i | i | i | / | / | /
CC1(c2ccccc2)CC(C)(C)n2c(O)c(C3=NC(=S)NC3=O)c3cccc1c32 (stereo not drawn) | i | i | i | i | i | / | / | /
COc1ccc(/C=C/C(=O)c2ccc([N+](=O)[O-])o2)cc1 | 11* | i | i | i | i | 25%* | 32%* | i
CC1CCN(c2c(NCC3CCC(C(=O)NCCCc4ccccc4)CC3)c(=O)c2=O)CC1 (stereo not drawn) | 6.4* | i | i | i | i | 6.0%* | i | i
CCCc1c(C(=O)N/N=C/c2cccnc2)nnn1-c1nonc1N | i | i | i | i | i | / | / | /
O=C(Oc1cccc2cccnc12)c1ccc(N2C(=O)C3C4CCC(C4)C3C2=O)cc1 (stereo not drawn) | i | i | i | i | i | / | i | 7.0%*
CCCn1c(C(C)Nc2nc(-c3cccc(Br)c3)cs2)nc2ccccc21 (stereo not drawn) | i | i | i | i | i | / | i | i
O=C(Nc1ccnc(=O)[nH]1)c1sc2ccccc2c1Cl | i | i | i | i | i | / | / | /
O=C(O)[C@@H]1Cc2ccccc2N1 | i | i | i | i | i | / | / | /
CCOC(=O)[C@@H]1[C@H]2COc3cc(OC)ccc3[C@@H]2N2C(=O)N(c3ccc(Cl)cc3)C(=O)[C@]12C | i | i | i | i | i | i | i | i
CC1=NN(c2ccc(Cl)cc2)C(=O)C1C(c1cccc(O)c1)c1c(C)[nH]n(-c2ccc(Cl)cc2)c1=O (stereo not drawn) | i | i | i | i | i | / | 36%* | i
COc1ccc(S(=O)(=O)N2CCOC23CCN(C(=O)c2c(F)cccc2Cl)CC3)cc1 | i | i | i | i | i | / | / | /
O=C(NN1C(=O)C2C3C=CC(C3)C2C1=O)c1ccccc1 (stereo not drawn) | i | i | i | i | i | / | / | /
O=S(=O)(c1ccc(Br)s1)N1CCC2(CC1)OCCO2 | i | i | i | i | i | / | / | /
CCc1ccc2[nH]c(=O)c(CN(Cc3ccccc3OC)Cc3nnnn3Cc3ccco3)cc2c1 | i | i | i | i | i | i | i | 18%*
CC(=O)c1ccc(-n2c(=O)[nH]c(=O)c3c(N)c(C(=O)c4ccc(Cl)cc4)sc32)cc1 | i | i | i | i | i | / | i | i
O=C(N/N=C/C1=C(N2CCOCC2)C(=C\c2ccccc2)/CC1)Nc1ccccc1 | i | i | i | i | i | / | / | /
COc1ccc2[nH]c(=O)c(CN(C3CCCCC3)C(c3nnnn3Cc3ccco3)C(C)C)cc2c1 (stereo not drawn) | 7.6* | i | -4.5* | i | i | 7.5%* | i | 24%*
CCOC(=O)c1cnc2c(C)cccc2c1Nc1cccc(C(=O)O)c1 | i | i | i | i | i | / | / | /
SMILES | RGS4 inh | MrgX1 ag | MrgX1 antagonist | RGS4 act | MrgX1 PAM | RGS4 block valid | M3R Ca ctr | M3R basal Ca ctr
COc1cc(/C=C/[N+](=O)[O-])ccc1OCc1cccc(C(=O)O)c1 | 72* | / | / | i | / | 174%* | 57%* | 8.0%*
CC(C)=CCN1CCNC(=O)C1CC(=O)NCc1nc(C)c(C)s1 (stereo not drawn) | i | i | i | i | i | / | / | /
O=C(NC(=S)NCc1ccccc1)c1ccccc1[N+](=O)[O-] | i | i | i | i | i | / | / | /
Cc1ccc(Cc2cc(-c3ccc(C)cc3)n[nH]c2=O)cc1 | i | i | i | i | i | / | i | i
Cn1c(SCC(=O)N2CCCc3ccccc32)nnc1-c1c[nH]c2ccccc12 | i | i | i | i | i | / | / | /
O=C(NC1=NCCS1)c1cc(-c2cccc(Br)c2)nc2ccccc12 | i | i | i | i | i | / | / | /
O=C(CC1C(=O)NCCN1C(=O)c1ccc(Cl)cc1)Nc1ccc(F)cc1 (stereo not drawn) | i | i | i | i | i | i | i | i
CCOc1ccc(C(NC(=O)CC)c2c(O)ccc3ccccc23)cc1 (stereo not drawn) | i | i | i | i | i | / | / | /
O=C(CSc1nnc(SCc2cccc3ccccc23)s1)N/N=C/C=C/c1ccccc1[N+](=O)[O-] | i | i | i | i | i | / | / | /
Cc1ccccc1N(CC(=O)NCc1ccco1)C(=O)CNS(=O)(=O)c1ccc(F)cc1 | i | i | i | i | i | i | i | i
CCOc1ccc(S(=O)(=O)N2CCC(C(=O)NCCc3ccc(S(N)(=O)=O)cc3)CC2)cc1 | i | i | i | i | i | / | / | /
Cc1cc(C(=O)COC(=O)c2ccccc2Br)c(C)n1CC1CCCO1 (stereo not drawn) | i | i | i | i | i | / | / | /
COC(=O)c1ccc(N2NC(=O)/C(=C/c3cc(OC)c(OC)c(OC)c3)C2=O)cc1 | 4.9* | i | i | i | i | 14%* | i | i
Cc1ccc(C)c(Nc2nc3ccc(C)cc3n3cnnc23)c1 | i | i | i | i | i | / | / | /
Cc1cc(=O)[nH]c(SCC(=O)Nc2nc(-c3ccccc3)cs2)n1 | i | i | i | i | i | / | i | i
Cc1ccc(-n2nc3c(=O)n(CC(=O)NCCc4cccs4)nc(C)c3c2C)cc1 | i | i | i | i | i | i | i | i
O=C(N/N=C/c1c[nH]c2ccccc12)c1[nH]c2ccc(Br)cc2c1-c1ccccc1 | 7* | / | / | i | / | 18%* | 28%* | i
